This note sets out measurements from ChEMBL document CHEMBL2311332, “Epidithiodiketopiperazine as a pharmacophore for protein lysine methyltransferase G9a inhibitors: reducing cytotoxicity by structural simplification” (Bioorg Med Chem Lett, 2013).

pIC50: −log10 of the molar value. Calls of active or inactive are those of the source. The calls are words filed in the database; no cut-off is given here.

Data set [1] addresses T1, Histone-lysine N-methyltransferase EHMT2 (Homo sapiens, UniProt Q96KQ7).
T1 sequence (Q96KQ7 whole entry): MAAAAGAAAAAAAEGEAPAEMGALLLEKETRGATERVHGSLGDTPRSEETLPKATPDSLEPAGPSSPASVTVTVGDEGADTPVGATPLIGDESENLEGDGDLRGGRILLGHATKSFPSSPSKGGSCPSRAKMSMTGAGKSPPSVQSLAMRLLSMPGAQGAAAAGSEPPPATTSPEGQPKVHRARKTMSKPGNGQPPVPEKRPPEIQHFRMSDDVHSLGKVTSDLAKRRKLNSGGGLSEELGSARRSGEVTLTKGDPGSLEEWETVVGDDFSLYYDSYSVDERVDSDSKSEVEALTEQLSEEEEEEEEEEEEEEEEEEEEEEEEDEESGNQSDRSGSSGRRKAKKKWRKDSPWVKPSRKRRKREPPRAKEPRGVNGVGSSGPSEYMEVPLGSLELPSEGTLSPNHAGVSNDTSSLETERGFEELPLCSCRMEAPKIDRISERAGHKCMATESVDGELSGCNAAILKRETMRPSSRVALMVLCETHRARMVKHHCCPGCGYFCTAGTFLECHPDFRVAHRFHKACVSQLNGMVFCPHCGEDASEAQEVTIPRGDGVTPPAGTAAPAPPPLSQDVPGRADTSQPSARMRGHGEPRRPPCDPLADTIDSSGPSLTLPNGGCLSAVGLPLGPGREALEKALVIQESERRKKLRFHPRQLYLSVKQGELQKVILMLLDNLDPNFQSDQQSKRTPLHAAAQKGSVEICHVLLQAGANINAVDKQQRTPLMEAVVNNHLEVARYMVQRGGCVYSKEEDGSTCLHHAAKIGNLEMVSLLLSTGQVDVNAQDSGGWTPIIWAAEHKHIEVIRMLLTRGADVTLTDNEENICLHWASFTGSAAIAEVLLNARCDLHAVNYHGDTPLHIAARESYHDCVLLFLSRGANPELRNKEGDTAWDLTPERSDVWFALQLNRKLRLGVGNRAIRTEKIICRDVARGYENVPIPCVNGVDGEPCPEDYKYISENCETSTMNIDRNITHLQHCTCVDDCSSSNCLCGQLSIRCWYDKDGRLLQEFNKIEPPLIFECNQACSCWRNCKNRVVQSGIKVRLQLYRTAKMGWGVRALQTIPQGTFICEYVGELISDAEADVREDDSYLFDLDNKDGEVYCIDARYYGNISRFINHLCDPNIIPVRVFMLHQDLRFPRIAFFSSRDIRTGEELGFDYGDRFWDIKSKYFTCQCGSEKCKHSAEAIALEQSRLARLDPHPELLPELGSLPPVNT
Description: Inhibition of protein lysine methyltransferase G9a (unknown origin) by modified ELISA assay. A general note: ELISA stands for enzyme-linked immunosorbent assay.

The test system of the next data set is HL-60. The data set can be described thus: Cytotoxicity against human HL60 cells at 3 to 30 uM after 4 hrs by Alamar Blue assay. The settings on record: hl-60, 4 h. The data set is classed as cell-based. Summed up:
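HL-60 cells were exposed to the derivatives for 4 h. Cell viability was then read by alamarBlue.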
Background: The colour change of resazurin is a common sign of viable cells or microbes.

The target in data set [2] is Thioredoxin reductase (Homo sapiens) (UniProt Q16881+Q9NNW7+Q86VQ6). Description: Inhibition of thioredoxin reductase (unknown origin) assessed as reduction of DTNB at 10 uM. It counts as protein assay.
Data set [3] addresses T1, Histone-lysine N-methyltransferase EHMT2. Description: Inhibition of protein lysine methyltransferase G9a (unknown origin) by ELISA assay.

For orientation: pIC50 means the negative decadic logarithm of the IC50, by convention in mol/L.

Regarding `CN1C(=O)[C@@]23C[C@]4([C@]56C[C@@]78SS[C@@](CO)(C(=O)N7[C@H]5Nc5ccccc56)N(C)C8=O)c5ccccc5N[C@@H]4N2C(=O)[C@]1(CO)SS3` [CHAETOCIN], the pIC50 in data set [1] was 5.14. On the same count and under the same terms, then `CN1C(=O)[C@]23C[C@@]4([C@@]56C[C@]78SS[C@](CO)(C(=O)N7[C@@H]5Nc5ccccc56)N(C)C8=O)c5ccccc5N[C@H]4N2C(=O)[C@@]1(CO)SS3`, with 5.19.

Take `CN1C(=O)[C@@]23C[C@@H]4c5ccccc5N[C@@H]4N2C(=O)[C@@]1(CO[Si](C)(C)C(C)(C)C)SS3`: the pIC50 in data set [1] was 5.48. Against the preceding compound, the pIC50 is 0.29 log units higher. The same measure, in the same setting: then `CN1C(=O)[C@@]2(S)C[C@]3([C@]45C[C@]6(S)C(=O)N(C)[C@](S)(CO)C(=O)N6[C@H]4Nc4ccccc45)c4ccccc4N[C@@H]3N2C(=O)[C@@]1(S)CO`, with 4.57.

`CN1C(=O)C23CCCN2C(=O)C1(CO)SSS3` (racemic): the Activity result with HL-60 is “Non-toxic”. Further, the inhibition result in data set [2] is “inactive”. Further, the pIC50 in data set [1] is 5.28. Compound `CN1C(=O)[C@@]23C[C@]4([C@]56C[C@@]78SS[C@](CO[Si](C)(C)C(C)(C)C)(C(=O)N7[C@H]5Nc5ccccc56)N(C)C8=O)c5ccccc5N[C@@H]4N2C(=O)[C@@]1(CO[Si](C)(C)C(C)(C)C)SS3` had a pIC50 in data set [1] of 5.14.

`CN1C(=O)[C@@]23C[C@]4([C@]56C[C@@]78S[C@](CO)(C(=O)N7[C@H]5Nc5ccccc56)N(C)C8=O)c5ccccc5N[C@@H]4N2C(=O)[C@@]1(CO)S3` gave a pIC50 in data set [1] of under 4.00. As to `CN1C(=O)C2(S)CCCN2C(=O)C1(S)CO` (racemic), the Activity result in the data set on HL-60 is listed as “Non-toxic”. Moreover, the negative-log IC50 (pIC50) in data set [1] was 4.88. Regarding `CN1C(=O)C23CCCN2C(=O)C1(CO)SS3` (racemic), in the data set on HL-60, the Activity entry is “Non-toxic”. Also, in data set [2], the inhibition entry was “inactive”. In data set [1], this compound gave a negative logarithm of the IC50 (pIC50) of 5.28. Turning to `CN1C(=O)[C@@H]2C[C@@]3([C@@]45C[C@H]6C(=O)N(C)[C@@H](CO)C(=O)N6[C@@H]4Nc4ccccc45)c4ccccc4N[C@H]3N2C(=O)[C@@H]1CO`, the pIC50 in data set [1] is under 4.00. As for `CN1C(=O)[C@H]2C[C@]3([C@]45C[C@@H]6C(=O)N(C)[C@H](CO)C(=O)N6[C@H]4Nc4ccccc45)c4ccccc4N[C@@H]3N2C(=O)[C@H]1CO`, the values for the pIC50 in data set [3] and in data set [1] were under 4.30 and under 4.00, respectively. In turn, `CN1C(=O)[C@]23C[C@H]4c5ccccc5N[C@H]4N2C(=O)[C@]1(CO[Si](C)(C)C(C)(C)C)SS3` gave a pIC50 in data set [1] of 4.63.
